Measured values: paper PMC6261781 (Cell chemical biology, 2018)
Structures can show the parent of a compound that is named as a salt.

Columns and labels:
in vitro = format: cell-based, human; conditions: human
MT-4 cells = test: in vitro; format: cell-based, human; conditions: for S.I. with (CC50/IC50^WT): CC50 in MT-4 / IC50 against HIV-1^WT
HIV-1EFdA^R = test: p24 assay using MT-4 cells; format: cell-based; conditions: for IC50: Human immunodeficiency virus 1, MT4, read-out: IC50 against HIV-1EFdA^R; for Fold change of IC50 against HIV-1EFdA^R compared with HIV-1^WT / Activity against HIV-1EFdA^R (in words): p24 assay, MT-4 cells; for Activity against HIV-1EFdA^R (in words): concentrations up to 1 μM
How it was run: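 MT-4 cells (RPMI 1640, 10% FCS, 37°C, 5% CO2) infected with a recombinant HIV-1NL4-3-based clone and cultured 5 days with test compound. Supernatant p24 was measured by chemiluminescent enzyme immunoassay, and signal (cps) was converted to ng/ml against a 2-fold serial-dilution p24 standard curve. Run in triplicate in two or three independent experiments; IC50 was calculated per experiment and averaged.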

HIV-1^M184V [1] = conditions: ref Kawamoto et al., 2008; Maeda et al., 2014; cited from earlier work
[2] = test system: HIV-1 with I142V, T165R, and M184V in RT; conditions: ref Kawamoto et al., 2008; cited from earlier work
HBV = conditions: ref Takamatsu et al., 2015; cited from earlier work
[3] = 10-mg single dose in humans; ref Grobler et al., CROI. Abstr. 98, 2016; cited from earlier work
HIV-1^WT = test: Anti-HIV-1 MTT assay; format: cell-based; conditions: read-out: Anti-HIV-1 IC50 against HIV-1^WT, MT-4 cells, mean ± 1 S.D.
HIV-1^67-75 = test: Anti-HIV-1 MTT assay in MT-4 cells; format: cell-based
[4] = ref Nakata et al., 2007; cited from earlier work
HIV-1^K65R = test: Anti-HIV-1 MTT assay in MT-4 cells; format: cell-based
HIV-1^M184V [5] = test: Anti-HIV-1 MTT assay in MT-4 cells; format: cell-based
HIV-1^T215F = test: Anti-HIV-1 MTT assay in MT-4 cells; format: cell-based
HIV-1 = conditions: ref Takamatsu et al., 2015; cited from earlier work

For `C#C[C@]1(CO)O[C@@H](n2cnc3c(N)nc(F)nc32)C[C@@H]1O` [EFdA, 4′-ethynyl-2-fluoro-2′-deoxyadenosine], the CC50 (in vitro) was 19.2 ± 6 µM, the “S.I. with (CC50/IC50^WT)” value (MT-4 cells) was 64,000 and the IC50 (HIV-1EFdA^R) was 0.042 µM. The “Fold change of IC50 against HIV-1EFdA^R compared with HIV-1^WT” value (HIV-1EFdA^R) was 52 fold, the “Activity against HIV-1EFdA^R (in words)” value (HIV-1EFdA^R) was “favorable activity” and the “Fold decrease in activity against HIV-1^M184V (previous observation)” value (HIV-1^M184V [1]) was ~ 6 fold. For the same compound, the “Resistance, fold change compared with HIV-1^WT” value [2] was 22 fold, the “Anti-HBV activity (in words)” value (HBV) was “minor anti-HBV activity” and the “Time with concentrations exceeding projected efficacious concentrations” value [3] was “at least 7 days”.
For `Nc1nc(NC2CC2)c2ncn([C@H]3C=C[C@@H](CO)C3)c2n1` [ABC, abacavir, reference compound], the IC50 (HIV-1^WT) was 0.263 ± 0.0076 µM, the IC50 (HIV-1^67-75; Human immunodeficiency virus 1, MT4, read-out: IC50 against HIV-1^67-75) was over 1 µM and the CC50 (in vitro) was over 100 µM. The “S.I. with (CC50/IC50^WT)” value (MT-4 cells) was over 380.
In the case of `C[C@]1(CO)O[C@@H](n2cnc3c(N)nc(N)nc32)C[C@@H]1O` [MAdA, 4′-methyl-2-amino-2′-deoxyadenosine], the CC50 (in vitro) is reported as 4 ± 0.3 µM and the “S.I. with (CC50/IC50^WT)” value (MT-4 cells) is reported as 15.
For `C#C[C@]1(COP(=O)(O)OP(=O)(O)OP(=O)(O)O)O[C@@H](n2cnc3c(N)nc(F)nc32)C[C@@H]1O` [EFdA-TP, EFdA-triphosphate], the Intracellular half-life [4] is given as at least 17 h.
In the case of `CNc1nc(N)nc2c1ncn2[C@H]1C[C@H](O)[C@](CO)(CF)O1` [FMAMdA, 4′-fluoromethyl-2-amino-N6-methyl-2′-deoxyadenosine], the CC50 (in vitro) is reported as over 100 µM and the “S.I. with (CC50/IC50^WT)” value (MT-4 cells) is reported as over 600.
In the case of `C[C@]1(CO)O[C@@H](n2cnc3c(O)nc(N)nc32)C[C@@H]1O` [MdG, 4′-methyl-2′-deoxyguanosine], the CC50 (in vitro) is reported as 4.6 ± 0.6 µM and the “S.I. with (CC50/IC50^WT)” value (MT-4 cells) is reported as 25.
In the case of `Cc1cn(C2CC(O)C(C#N)(CO)O2)c(=O)[nH]c1=O` (stereo not shown) [CdT, 4′-cyano-2′-deoxythymidine], the IC50 (HIV-1^WT) is reported as 0.0091 ± 0.0073 µM, the “Fold change of IC50 against HIV-1^K65R compared with HIV-1^WT (in parentheses)” value (HIV-1^K65R) is reported as 0.2 fold and the “Fold change of IC50 against HIV-1^67-75 compared with HIV-1^WT (in parentheses)” value (HIV-1^67-75; MT-4 cells, MTT assay) is reported as 0.9 fold. For the same compound, the “Fold change of IC50 against HIV-1^M184V compared with HIV-1^WT (in parentheses)” value (HIV-1^M184V [5]) was 1.3 fold, the IC50 (HIV-1^M184V [5]; read-out: Anti-HIV-1 IC50 against HIV-1^M184V) was 0.0117 ± 0.0024 µM and the “Fold change of IC50 against HIV-1^T215F compared with HIV-1^WT (in parentheses)” value (HIV-1^T215F) was 0.3 fold. The IC50 (HIV-1^T215F; read-out: Anti-HIV-1 IC50 against HIV-1^T215F) was 0.003 µM, the “S.I. with (CC50/IC50^WT)” value (MT-4 cells) was > 1,100 and the CC50 (MT-4 cells; read-out: CC50 in MT-4, MT-4 cells, 7 days of culture) was over 10 µM. The “Activity against HIV-1EFdA^R (in words)” value (HIV-1EFdA^R) was “favorable activity”.
With `N#C[C@]1(CO)O[C@@H](n2cnc3c(N)nc(N)nc32)C[C@@H]1O` [CAdA, 4′-cyano-2-amino-2′-deoxyadenosine] the CC50 (in vitro) was 3.5 ± 1.2 µM, the “S.I. with (CC50/IC50^WT)” value (MT-4 cells) was 17,500 and the “Activity against HIV-1EFdA^R (in words)” value (HIV-1EFdA^R) was “favorable activity”. For the same compound, the “Anti-HBV activity (in words)” value (HBV) was “sub nano molar” and the “Anti-HIV-1 activity (in words)” value (HIV-1) was “sub nano molar”.
With `CC(C)OC(=O)OCOP(=O)(CO[C@H](C)Cn1cnc2c(N)ncnc21)OCOC(=O)OC(C)C` [TDF, tenofovir disoproxil fumarate, reference compound] the IC50 (HIV-1^WT) was 0.204 ± 0.127 µM, the CC50 (in vitro) was 39.4 ± 7.3 µM and the “S.I. with (CC50/IC50^WT)” value (MT-4 cells) was 190.
With `CC[C@]1(CO)O[C@@H](n2cnc3c(N)nc(N)nc32)C[C@@H]1O` [EtAdA, 4′-ethyl-2-amino-2′-deoxyadenosine] the CC50 (in vitro) was 35.9 ± 3.1 µM and the “S.I. with (CC50/IC50^WT)” value (MT-4 cells) was 4,030.
For `C#C[C@]1(CO)O[C@@H](n2ccc(N)nc2=O)C[C@@H]1O` [EdC, 4′-ethynyl-2′-deoxycytidine], the “Activity against HIV-1EFdA^R (in words)” value (HIV-1EFdA^R) was “favorable activity”.
With `Nc1nc(F)nc2c1ncn2[C@H]1C[C@H](O)[C@](CO)(CF)O1` [FMFdA, 4′-fluoromethyl-2-fluoro-2′-deoxyadenosine] the CC50 (in vitro) was 6.6 ± 0.5 µM and the “S.I. with (CC50/IC50^WT)” value (MT-4 cells) was 260.
For `N#C[C@]1(CO)O[C@@H](n2cnc3c(=O)[nH]c(N)nc32)C[C@@H]1O` [CdG, reference compound], the “Anti-HBV activity (in words)” value (HBV) is listed as “sub nano molar” and the “Anti-HIV-1 activity (in words)” value (HIV-1) is listed as “sub nano molar”.
In the case of `CC[C@]1(CO)O[C@@H](n2cnc3c(O)nc(N)nc32)C[C@@H]1O` [EtdG, 4′-ethyl-2′-deoxyguanosine], the CC50 (in vitro) is reported as 47 ± 3.2 µM and the “S.I. with (CC50/IC50^WT)” value (MT-4 cells) is reported as 8,390.
With `Nc1ccn([C@H]2C[C@H](O)[C@](CO)(CF)O2)c(=O)n1` [FMdC, 4′-fluoromethyl-2′-deoxycytidine] the CC50 (in vitro) was 4 µM and the “S.I. with (CC50/IC50^WT)” value (MT-4 cells) was 120.
In the case of `C=C[C@]1(CO)O[C@@H](n2cnc3c(N)nc(N)nc32)C[C@@H]1O` [VAdA, 4′-vinyl-2-amino-2′-deoxyadenosine], the CC50 (in vitro) is reported as 20.6 ± 3.2 µM, the “S.I. with (CC50/IC50^WT)” value (MT-4 cells) is reported as 4,790 and the IC50 (HIV-1EFdA^R) is reported as 0.804 µM. For the same compound, the “Fold change of IC50 against HIV-1EFdA^R compared with HIV-1^WT” value (HIV-1EFdA^R) was 190 fold.
With `Cc1cn([C@H]2C[C@H](N=[N+]=[N-])[C@@H](CO)O2)c(=O)[nH]c1=O` [AZT, zidovudine, reference compound] the IC50 (HIV-1^WT) was 0.0374 ± 0.0075 µM, the CC50 (in vitro) was over 100 µM and the “S.I. with (CC50/IC50^WT)” value (MT-4 cells) was > 2,670.
In the case of `Nc1nc(N)c2ncn([C@H]3C[C@H](O)[C@](CO)(CF)O3)c2n1` [FMAdA, 4′-fluoromethyl-2-amino-2′-deoxyadenosine], the CC50 (in vitro) is reported as 22.2 ± 4.1 µM and the “S.I. with (CC50/IC50^WT)” value (MT-4 cells) is reported as 7,400.
With `C#C[C@]1(CO)O[C@@H](n2cnc3c(=O)[nH]c(N)nc32)C[C@@H]1O` [EdG, 4′-ethynyl-2′-deoxyguanosine] the CC50 (in vitro) was 7 µM, the “S.I. with (CC50/IC50^WT)” value (MT-4 cells) was 4,350 and the “Activity against HIV-1EFdA^R (in words)” value (HIV-1EFdA^R) was “favorable activity”.
